Results reported in ChEMBL document CHEMBL1687843, “Detection of NDM-1-producing Klebsiella pneumoniae in Kenya” (2011).
≈ marks a conversion by molar mass, not a printed value. Calls of active or inactive are those of the source. The calls are words filed in the database; no cut-off is given here.

Legend:
Klebsiella pneumoniae [1] = assay: Antibacterial activity against carbapenem-resistant Klebsiella pneumoniae isolate 6 expressing beta-lactamase NDM-1 obtained from urethral pus of patient by Etest; settings: for MIC: isolate 6, Urethral pus
Klebsiella pneumoniae [2] = assay: Antibacterial activity against carbapenem-resistant Klebsiella pneumoniae isolate 1 expressing beta-lactamase NDM-1 obtained from urine of patient by liquid microdilution method; type: functional; settings: for MIC: isolate 1, Urine
Summary of the method: (§1)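 Liquid broth microdilution at 37°C gives the MIC against each clinical isolate; results are interpreted per CLSI guidelines.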

Klebsiella pneumoniae [3] = assay: Antibacterial activity against carbapenem-resistant Klebsiella pneumoniae isolate 3 expressing beta-lactamase NDM-1 obtained from urine of patient by liquid microdilution method; type: functional; settings: for MIC: isolate 3, Urine
Summary of the method: as §1

Klebsiella pneumoniae [4] = assay: Antibacterial activity against carbapenem-resistant Klebsiella pneumoniae isolate 4 expressing beta-lactamase NDM-1 obtained from urine of patient by Etest; type: functional; settings: for MIC: isolate 4, Urine
Summary of the method: (§2)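 Etest strips on Mueller-Hinton agar at 37°C give the MIC against each clinical isolate; susceptibility is interpreted per CLSI guidelines.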

Klebsiella pneumoniae [5] = assay: Antibacterial activity against carbapenem-resistant Klebsiella pneumoniae isolate 6 expressing beta-lactamase NDM-1 obtained from urethral pus of patient by liquid microdilution method; settings: for MIC: isolate 6, Urethral pus
Klebsiella pneumoniae [6] = assay: Antibacterial activity against carbapenem-resistant Klebsiella pneumoniae isolate 2 expressing beta-lactamase NDM-1 obtained from urine of patient by Etest; type: functional; settings: for MIC: isolate 2, Urine
Summary of the method: as §2

Klebsiella pneumoniae [7] = assay: Antibacterial activity against carbapenem-resistant Klebsiella pneumoniae isolate 2 expressing beta-lactamase NDM-1 obtained from urine of patient by liquid microdilution method; type: functional; settings: for MIC: isolate 2, Urine
Summary of the method: as §1

Klebsiella pneumoniae [8] = assay: Antibacterial activity against carbapenem-resistant Klebsiella pneumoniae isolate 3 expressing beta-lactamase NDM-1 obtained from urine of patient by Etest; type: functional; settings: for MIC: isolate 3, Urine
Summary of the method: as §2

Klebsiella pneumoniae [9] = assay: Antibacterial activity against carbapenem-resistant Klebsiella pneumoniae isolate 7 expressing beta-lactamase NDM-1 obtained from urine of patient by liquid microdilution method; type: functional; settings: for MIC: isolate 7, Urine
Summary of the method: as §1

Klebsiella pneumoniae [10] = assay: Antibacterial activity against carbapenem-resistant Klebsiella pneumoniae isolate 4 expressing beta-lactamase NDM-1 obtained from urine of patient by liquid microdilution method; type: functional; settings: for MIC: isolate 4, Urine
Summary of the method: as §1

Klebsiella pneumoniae [11] = assay: Antibacterial activity against carbapenem-resistant Klebsiella pneumoniae isolate 5 expressing beta-lactamase NDM-1 obtained from urine of patient by liquid microdilution method; type: functional; settings: for MIC: isolate 5, Urine
Summary of the method: as §1

Klebsiella pneumoniae [12] = assay: Antibacterial activity against carbapenem-resistant Klebsiella pneumoniae isolate 5 expressing beta-lactamase NDM-1 obtained from urine of patient by Etest; type: functional; settings: for MIC: isolate 5, Urine
Summary of the method: as §2

Klebsiella pneumoniae [13] = assay: Antibacterial activity against carbapenem-resistant Klebsiella pneumoniae isolate 7 expressing beta-lactamase NDM-1 obtained from urine of patient by Etest; type: functional; settings: for MIC: isolate 7, Urine
Summary of the method: as §2

Klebsiella pneumoniae [14] = assay: Antibacterial activity against carbapenem-resistant Klebsiella pneumoniae isolate 1 expressing beta-lactamase NDM-1 obtained from urine of patient by Etest; type: functional; settings: for MIC: isolate 1, Urine
Summary of the method: as §2

Escherichia coli [15] = assay: Antimicrobial activity against Escherichia coli J53; type: functional
Summary of the method: (§3)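 Strains: azide-resistant E. coli J53 recipient and its transconjugant. The transconjugant came from conjugation with K. pneumoniae Kp7 donor, selected on ceftazidime (30 µg/ml) plus azide (100 µg/ml). MICs were by Etest on Mueller-Hinton agar and by liquid microdilution at 37°C, interpreted per CLSI.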

Escherichia coli [16] = assay: Antimicrobial activity against Escherichia coli J53 harboring Klebsiella pneumoniae Kp7 beta-lactamase NDM-1; type: functional
Summary of the method: as §3

SMILES	Activity (Klebsiella pneumoniae [1])	Activity (Klebsiella pneumoniae [2])	Activity (Klebsiella pneumoniae [3])	Activity (Klebsiella pneumoniae [4])	MIC (Escherichia coli [15]) [µg/mL]	MIC (Klebsiella pneumoniae [1]) [µg/mL]	MIC (Klebsiella pneumoniae [2]) [µg/mL]	MIC (Klebsiella pneumoniae [3]) [µg/mL]	MIC (Klebsiella pneumoniae [4]) [µg/mL]	MIC (Klebsiella pneumoniae [5]) [µg/mL]	MIC (Klebsiella pneumoniae [6]) [µg/mL]	MIC (Klebsiella pneumoniae [7]) [µg/mL]	MIC (Escherichia coli [16]) [µg/mL]	MIC (Klebsiella pneumoniae [8]) [µg/mL]	MIC (Klebsiella pneumoniae [9]) [µg/mL]	MIC (Klebsiella pneumoniae [10]) [µg/mL]	MIC (Klebsiella pneumoniae [11]) [µg/mL]	MIC (Klebsiella pneumoniae [12]) [µg/mL]	MIC (Klebsiella pneumoniae [13]) [µg/mL]	MIC (Klebsiella pneumoniae [14]) [µg/mL]	also measured
C[C@@H]1O[C@@H]1P(=O)(O)O	inactive	inactive	inactive	inactive	–	–	–	–	–	–	–	–	–	–	–	–	–	–	–	–	Activity (Klebsiella pneumoniae [5]): inactive; Activity (Klebsiella pneumoniae [6]): inactive; Activity (Klebsiella pneumoniae [7]): inactive; Activity (Klebsiella pneumoniae [8]): inactive; Activity (Klebsiella pneumoniae [9]): inactive; Activity (Klebsiella pneumoniae [10]): inactive; Activity (Klebsiella pneumoniae [11]): inactive; Activity (Klebsiella pneumoniae [12]): inactive; Activity (Klebsiella pneumoniae [13]): inactive; Activity (Klebsiella pneumoniae [14]): inactive
O=C(N[C@H](CO)[C@H](O)c1ccc([N+](=O)[O-])cc1)C(Cl)Cl	inactive	inactive	inactive	inactive	–	–	–	–	–	–	–	–	–	–	–	–	–	–	–	–	Activity (Klebsiella pneumoniae [5]): inactive; Activity (Klebsiella pneumoniae [6]): inactive; Activity (Klebsiella pneumoniae [7]): inactive; Activity (Klebsiella pneumoniae [8]): inactive; Activity (Klebsiella pneumoniae [9]): inactive; Activity (Klebsiella pneumoniae [10]): inactive; Activity (Klebsiella pneumoniae [11]): inactive; Activity (Klebsiella pneumoniae [12]): inactive; Activity (Klebsiella pneumoniae [13]): inactive; Activity (Klebsiella pneumoniae [14]): inactive
O=C1CN(/N=C/c2ccc([N+](=O)[O-])o2)C(=O)N1	inactive	inactive	inactive	inactive	–	–	–	–	–	–	–	–	–	–	–	–	–	–	–	–	Activity (Klebsiella pneumoniae [5]): inactive; Activity (Klebsiella pneumoniae [6]): inactive; Activity (Klebsiella pneumoniae [7]): inactive; Activity (Klebsiella pneumoniae [8]): inactive; Activity (Klebsiella pneumoniae [9]): inactive; Activity (Klebsiella pneumoniae [10]): inactive; Activity (Klebsiella pneumoniae [11]): inactive; Activity (Klebsiella pneumoniae [12]): inactive; Activity (Klebsiella pneumoniae [13]): inactive; Activity (Klebsiella pneumoniae [14]): inactive
C[C@@H](O)[C@H]1C(=O)N2C(C(=O)O)=C(S[C@@H]3CN[C@H](CNS(N)(=O)=O)C3)[C@H](C)[C@H]12 [DORIPENEM]	–	–	–	–	0.12 (≈ 0.285 µM)	> 32	> 32	> 32	> 32	> 32	> 32	> 32	1.5 (≈ 3.57 µM)	> 32	> 32	> 32	> 32	> 32	> 32	> 32	–
C[C@@H](O)[C@H]1C(=O)N2C(C(=O)O)=C(S[C@@H]3CN[C@H](C(=O)Nc4cccc(C(=O)O)c4)C3)[C@H](C)[C@H]12 [ERTAPENEM]	–	–	–	–	0.12 (≈ 0.252 µM)	> 32	> 32	> 32	> 32	> 32	> 32	> 32	1.5 (≈ 3.15 µM)	> 32	> 32	> 32	> 32	> 32	> 32	> 32	–
C[C@@H](O)[C@H]1C(=O)N2C(C(=O)O)=C(SCCNC=N)C[C@H]12 [IMIPENEM ANHYDROUS]	–	–	–	–	0.12 (≈ 0.401 µM)	> 32	> 32	> 32	> 32	> 32	> 32	> 32	4 (≈ 13.4 µM)	> 32	> 32	> 32	> 32	> 32	> 32	> 32	–
C[C@@H](O)[C@H]1C(=O)N2C(C(=O)O)=C(S[C@@H]3CN[C@H](C(=O)N(C)C)C3)[C@H](C)[C@H]12 [MEROPENEM]	–	–	–	–	0.12 (≈ 0.313 µM)	> 32	> 32	> 32	> 32	> 32	> 32	> 32	1.5 (≈ 3.91 µM)	> 32	> 32	> 32	> 32	> 32	> 32	> 32	–
CO[C@H]1/C=C/O[C@@]2(C)Oc3c(C)c(O)c4c(O)c(c(/C=N/N5CCN(C)CC5)c(O)c4c3C2=O)NC(=O)/C(C)=C\C=C\[C@H](C)[C@H](O)[C@@H](C)[C@@H](O)[C@@H](C)[C@H](OC(C)=O)[C@@H]1C [RIFAMPIN]	–	–	–	–	–	> 32	> 32	> 32	> 32	> 32	> 32	> 32	–	> 32	> 32	> 32	> 32	> 32	> 32	> 32	–
CN(C)c1cc(NC(=O)CNC(C)(C)C)c(O)c2c1C[C@H]1C[C@H]3[C@H](N(C)C)C(O)=C(C(N)=O)C(=O)[C@@]3(O)C(O)=C1C2=O [TIGECYCLINE]	–	–	–	–	–	0.5 (≈ 0.854 µM)	–	–	0.5 (≈ 0.854 µM)	–	0.5 (≈ 0.854 µM)	–	–	0.5 (≈ 0.854 µM)	–	–	–	0.5 (≈ 0.854 µM)	0.5 (≈ 0.854 µM)	0.5 (≈ 0.854 µM)	–
